# Results published in ChEMBL document CHEMBL5058577, “EUbOPEN Chemogenomics Library 2 (Multiplex)” (2022).
# Tested on: Fibroblast
# Experiment: Multiplex assay against human fibroblast
# Type: toxicity, cell-based
# How it was run: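 On a CQ1 microscope at 37°C and 5% CO2, live cells were imaged after compound addition. They had been stained at seeding with Hoechst33342, BioTracker Green Microtubule Cytoskeleton Dye, MitoTracker Red and Annexin V Alexa Fluor 680. CellPathfinder machine-learning gating assigned cells to Hoechst high-intensity objects or normal cells, normal cells to healthy, pyknosed or fragmented nuclei, and pyknosed cells to mitotic or apoptotic. Tubulin, mitochondrial-mass and membrane-permeability phenotypes are per cents of healthy-nucleus cells.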
# [1] = 12 h, 1 µM, compound concentration 1 uM, replicate 1
# [2] = 12 h, 1 µM, compound concentration 1 uM, replicate 2
# [3] = 12 h, 10 µM, compound concentration 10 uM, replicate 1
# [4] = 12 h, 10 µM, compound concentration 10 uM, replicate 2
# [5] = 24 h, 1 µM, compound concentration 1 uM, replicate 1
# [6] = 24 h, 1 µM, compound concentration 1 uM, replicate 2
# [7] = 24 h, 10 µM, compound concentration 10 uM, replicate 1
# [8] = 24 h, 10 µM, compound concentration 10 uM, replicate 2
# [9] = 48 h, 1 µM, compound concentration 1 uM, replicate 1
# [10] = 48 h, 1 µM, compound concentration 1 uM, replicate 2
# [11] = 48 h, 10 µM, compound concentration 10 uM, replicate 1
# [12] = 48 h, 10 µM, compound concentration 10 uM, replicate 2
compound,measurement,setting,value
O=C(NCCO)c1cccc(-c2cc(Nc3ccc(OC(F)(F)F)cc3)ncn2)c1,Population Apoptotic (%),[1],46%
same,Population Fragmented Nuclei (%),[1],16%
same,Population Healthy Nuclei (%),[1],60%
same,Population Hoechst High Intensity Objects (%),[1],3%
same,Population Membrane Permeable-Phenotype (%),[1],1%
same,Population Mitochondria Different-Phenotype (%),[1],6%
same,Population Mitotic Cells (%),[1],53%
same,Population Normal (%),[1],96%
same,Population Pyknosed Nuclei (%),[1],24%
same,Population Tubulin-Different-Phenotype (%),[1],33%
same,Total Cell Count,[1],130
same,Population Apoptotic (%),[2],38%
same,Population Fragmented Nuclei (%),[2],29%
same,Population Healthy Nuclei (%),[2],46%
same,Population Hoechst High Intensity Objects (%),[2],4%
same,Population Membrane Permeable-Phenotype (%),[2],10%
same,Population Mitochondria Different-Phenotype (%),[2],8%
same,Population Mitotic Cells (%),[2],61%
same,Population Normal (%),[2],95%
same,Population Pyknosed Nuclei (%),[2],23%
same,Population Tubulin-Different-Phenotype (%),[2],46%
same,Total Cell Count,[2],149
same,Population Apoptotic (%),[3],37%
same,Population Fragmented Nuclei (%),[3],17%
same,Population Healthy Nuclei (%),[3],59%
same,Population Hoechst High Intensity Objects (%),[3],5%
same,Population Membrane Permeable-Phenotype (%),[3],0%
same,Population Mitochondria Different-Phenotype (%),[3],13%
same,Population Mitotic Cells (%),[3],62%
same,Population Normal (%),[3],94%
same,Population Pyknosed Nuclei (%),[3],22%
same,Population Tubulin-Different-Phenotype (%),[3],54%
same,Total Cell Count,[3],185
same,Population Apoptotic (%),[4],40%
same,Population Fragmented Nuclei (%),[4],22%
same,Population Healthy Nuclei (%),[4],36%
same,Population Hoechst High Intensity Objects (%),[4],10%
same,Population Membrane Permeable-Phenotype (%),[4],11%
same,Population Mitochondria Different-Phenotype (%),[4],11%
same,Population Mitotic Cells (%),[4],59%
same,Population Normal (%),[4],89%
same,Population Pyknosed Nuclei (%),[4],40%
same,Population Tubulin-Different-Phenotype (%),[4],79%
same,Total Cell Count,[4],192
same,Population Apoptotic (%),[5],56%
same,Population Fragmented Nuclei (%),[5],16%
same,Population Healthy Nuclei (%),[5],60%
same,Population Hoechst High Intensity Objects (%),[5],1%
same,Population Membrane Permeable-Phenotype (%),[5],2%
same,Population Mitochondria Different-Phenotype (%),[5],4%
same,Population Mitotic Cells (%),[5],43%
same,Population Normal (%),[5],98%
same,Population Pyknosed Nuclei (%),[5],22%
same,Population Tubulin-Different-Phenotype (%),[5],33%
same,Total Cell Count,[5],135
same,Population Apoptotic (%),[6],52%
same,Population Fragmented Nuclei (%),[6],24%
same,Population Healthy Nuclei (%),[6],50%
same,Population Hoechst High Intensity Objects (%),[6],2%
same,Population Membrane Permeable-Phenotype (%),[6],5%
same,Population Mitochondria Different-Phenotype (%),[6],5%
same,Population Mitotic Cells (%),[6],47%
same,Population Normal (%),[6],97%
same,Population Pyknosed Nuclei (%),[6],25%
same,Population Tubulin-Different-Phenotype (%),[6],42%
same,Total Cell Count,[6],139
same,Population Apoptotic (%),[7],50%
same,Population Fragmented Nuclei (%),[7],14%
same,Population Healthy Nuclei (%),[7],61%
same,Population Hoechst High Intensity Objects (%),[7],11%
same,Population Membrane Permeable-Phenotype (%),[7],1%
same,Population Mitochondria Different-Phenotype (%),[7],21%
same,Population Mitotic Cells (%),[7],50%
same,Population Normal (%),[7],88%
same,Population Pyknosed Nuclei (%),[7],24%
same,Population Tubulin-Different-Phenotype (%),[7],53%
same,Total Cell Count,[7],175
same,Population Apoptotic (%),[8],41%
same,Population Fragmented Nuclei (%),[8],30%
same,Population Healthy Nuclei (%),[8],36%
same,Population Hoechst High Intensity Objects (%),[8],7%
same,Population Membrane Permeable-Phenotype (%),[8],10%
same,Population Mitochondria Different-Phenotype (%),[8],25%
same,Population Mitotic Cells (%),[8],58%
same,Population Normal (%),[8],92%
same,Population Pyknosed Nuclei (%),[8],32%
same,Population Tubulin-Different-Phenotype (%),[8],84%
same,Total Cell Count,[8],187
same,Population Apoptotic (%),[9],82%
same,Population Fragmented Nuclei (%),[9],21%
same,Population Healthy Nuclei (%),[9],65%
same,Population Hoechst High Intensity Objects (%),[9],1%
same,Population Membrane Permeable-Phenotype (%),[9],3%
same,Population Mitochondria Different-Phenotype (%),[9],1%
same,Population Mitotic Cells (%),[9],17%
same,Population Normal (%),[9],98%
same,Population Pyknosed Nuclei (%),[9],13%
same,Population Tubulin-Different-Phenotype (%),[9],28%
same,Total Cell Count,[9],130
same,Population Apoptotic (%),[10],45%
same,Population Fragmented Nuclei (%),[10],31%
same,Population Healthy Nuclei (%),[10],53%
same,Population Membrane Permeable-Phenotype (%),[10],6%
same,Population Mitochondria Different-Phenotype (%),[10],4%
same,Population Mitotic Cells (%),[10],54%
same,Population Pyknosed Nuclei (%),[10],14%
same,Population Tubulin-Different-Phenotype (%),[10],38%
same,Total Cell Count,[10],156
same,Population Apoptotic (%),[11],70%
same,Population Fragmented Nuclei (%),[11],35%
same,Population Healthy Nuclei (%),[11],51%
same,Population Hoechst High Intensity Objects (%),[11],13%
same,Population Membrane Permeable-Phenotype (%),[11],0%
same,Population Mitochondria Different-Phenotype (%),[11],26%
same,Population Mitotic Cells (%),[11],30%
same,Population Normal (%),[11],86%
same,Population Pyknosed Nuclei (%),[11],13%
same,Population Tubulin-Different-Phenotype (%),[11],64%
same,Total Cell Count,[11],170
same,Population Apoptotic (%),[12],76%
same,Population Fragmented Nuclei (%),[12],40%
same,Population Healthy Nuclei (%),[12],47%
same,Population Hoechst High Intensity Objects (%),[12],6%
same,Population Membrane Permeable-Phenotype (%),[12],13%
same,Population Mitochondria Different-Phenotype (%),[12],19%
same,Population Mitotic Cells (%),[12],23%
same,Population Normal (%),[12],93%
same,Population Pyknosed Nuclei (%),[12],11%
same,Population Tubulin-Different-Phenotype (%),[12],86%
same,Total Cell Count,[12],198
